ChEMBL document CHEMBL3244032, “Synthesis and antiviral acticity of some phosphates of the broad-spectrum antiviral nucleoside, 1-beta-D-ribofuranosyl-1,2,4-triazole-3-carboxamide (ribavirin)” (J Med Chem, 1978)
Activity calls are given as the source filed them. No cut-off for these calls is given here.

Assays:
KB [1] = test: Antiviral activity against Rhinovirus type 13 infected in human KB cells assessed as inhibition of virus-induced cytopathic effect at 1 to 1000 ug/ml after 72 hrs; format: functional, cell-based; settings: Human rhinovirus A13
Method in brief: (§1)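 KB cell monolayers (24 h old) infected with 320 cell culture 50% infectious doses/mL of virus; compound added 15 min after infection at 1000 to 1 μg/mL. Plates incubated 72 h at 37 °C and scored for inhibition of viral CPE. Activity was expressed as a virus rating that accounts for cytotoxicity and CPE in treated versus untreated cells. VR 0.5 or above was taken as definite activity.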

Vaccinia virus = test: Antiviral activity against Vaccinia virus infected in human KB cells assessed as inhibition of virus-induced cytopathic effect at 1 to 1000 ug/ml after 72 hrs; format: functional, organism-based; settings: Orthopoxvirus vaccinia
Human alphaherpesvirus 1 = test: Antiviral activity against HSV1 infected in human KB cells assessed as inhibition of virus-induced cytopathic effect at 1 to 1000 ug/ml after 72 hrs; format: functional, organism-based; method in brief: as §1
KB [2] = test: Antiviral activity against Adenovirus type 3 infected in human KB cells assessed as inhibition of virus-induced cytopathic effect at 1 to 1000 ug/ml after 72 hrs; format: functional, cell-based; settings: Human adenovirus 3; method in brief: as §1
Human respirovirus 3 = test: Antiviral activity against Parainfluenza virus type 3 infected in human KB cells assessed as inhibition of virus-induced cytopathic effect at 1 to 1000 ug/ml after 72 hrs; format: functional, organism-based; method in brief: as §1
Influenza A virus [3] = test: Antiviral activity against Influenza A2 virus Japan 305 infected in Swiss mouse assessed as mean survival time at 75 mg/kg/day, po bid administered for 9 days (reference value: 9 days); format: functional
Mus musculus [4] = test: Toxicity in Swiss mouse infected with Murine hepatitis virus Friend-Braunsteiner assessed as survival at 37.5 mg/kg/day, ip bid administered for 8 days started at 2 hrs prior to infection; format: organism-based; design: route intraperitoneal; settings: in vivo
Mus musculus [5] = test: Toxicity in Swiss mouse infected with Influenza B virus Lee assessed as survival at 75 mg/kg/day, ip bid administered for 9 days started at 4 hrs prior to infection; format: organism-based; design: route intraperitoneal; settings: in vivo
Murine hepatitis virus [6] = test: Antiviral activity against Murine hepatitis virus Friend-Braunsteiner infected in ip dosed Swiss mouse assessed as most effective dose administered bid for 8 days; format: functional
Method in brief: (§2)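 Swiss mice, 16-18 g, inoculated ip with a 95% lethal dose of virus. Dosed ip twice daily for 8 days, beginning 2 h before inoculation, at 18.8, 37.5 or 75 mg/kg/day; controls got saline. Survivors counted on day 21; survival compared by χ² analysis. Mean survival time is from deaths on or before day 21, compared by t test.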

Influenza B virus [7] = test: Antiviral activity against Influenza B virus Lee infected in Swiss mouse assessed as survival at 75 mg/kg/day, ip bid administered for 9 days relative to control; format: functional, organism-based
Method in brief: (§3)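 Swiss mice, 14-16 g, given virus intranasally at a dose lethal to 95%. Dosed intraperitoneally twice daily for 9 days, starting 4 h before infection; controls got saline. Survivors counted on day 21 postinfection; survival compared by χ² analysis. Mean survival time is from animals dying on or before day 21 and was compared by t test.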

Murine hepatitis virus [8] = test: Antiviral activity against Murine hepatitis virus Friend-Braunsteiner infected in Swiss mouse assessed as mean survival time at 18.8 mg/kg/day, ip bid administered for 8 days (reference value: 5.2 days); format: functional; settings: route intraperitoneal; method in brief: as §2
Murine hepatitis virus [9] = test: Antiviral activity against Murine hepatitis virus Friend-Braunsteiner infected in Swiss mouse assessed as mean survival time at 37.5 mg/kg/day, ip bid administered for 8 days (reference value: 5.2 days); format: functional; settings: route intraperitoneal; method in brief: as §2
Influenza B virus [10] = test: Antiviral activity against Influenza B virus Lee infected in Swiss mouse assessed as mean survival time at 75 mg/kg/day, ip bid administered for 9 days (reference value: 11.2 days); format: functional; settings: route intraperitoneal; method in brief: as §3
Influenza A virus [11] = test: Antiviral activity against Influenza A2 virus Japan 305 infected in Swiss mouse assessed as survival at 75 mg/kg/day, po bid administered for 9 days relative to control; format: functional, organism-based
Mus musculus [12] = test: Toxicity in Swiss mouse infected with Murine hepatitis virus Friend-Braunsteiner assessed as survival at 18.8 mg/kg/day, ip bid administered for 8 days started at 2 hrs prior to infection; format: organism-based; design: route intraperitoneal; settings: in vivo
[13] = Toxicity in Swiss mouse; format: organism-based; settings: in vivo
Mus musculus [14] = test: Toxicity in Swiss mouse infected with Influenza A2 virus Japan 305 assessed as survival at 75 mg/kg/day, po bid administered for 9 days started at 4 hrs prior to infection; format: organism-based; design: route oral; settings: in vivo
Murine hepatitis virus [15] = test: Antiviral activity against Murine hepatitis virus Friend-Braunsteiner infected in Swiss mouse assessed as survival at 18.8 to 75 mg/kg/day, ip bid administered for 8 days relative to control; format: functional, organism-based
Method in brief: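 Swiss mice of 16-18 g were inoculated ip with a 95% lethal dose of virus. Treatment was given ip twice daily for 8 days, starting 2 h before inoculation, at 75, 37.5 or 18.8 mg/kg/day; placebo controls received saline. Survivors were counted on day 21 postinfection and compared by χ² analysis. Mean survival time covered animals dying by day 21 and was compared by t test. Uninfected toxicity controls were included.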

Mus musculus [16] = test: Toxicity in Swiss mouse infected with Murine hepatitis virus Friend-Braunsteiner assessed as survival at 75 mg/kg/day, ip bid administered for 8 days started at 2 hrs prior to infection; format: organism-based; design: route intraperitoneal; settings: in vivo
Murine hepatitis virus [17] = test: Antiviral activity against Murine hepatitis virus Friend-Braunsteiner infected in Swiss mouse assessed as mean survival time at 75 mg/kg/day, ip bid administered for 8 days (reference value: 5.2 days); format: functional; settings: route intraperitoneal; method in brief: as §2

SMILES	Activity (KB [1])	Activity (Vaccinia virus)	Activity (Human alphaherpesvirus 1)	Activity (KB [2])	Activity (Human respirovirus 3)	MSD (Influenza A virus [3])	Activity (Mus musculus [4])	Activity (Mus musculus [5])	Activity (Murine hepatitis virus [6])	Activity (Influenza B virus [7])	MSD (Murine hepatitis virus [8])	MSD (Murine hepatitis virus [9])	MSD (Influenza B virus [10])	Activity (Influenza A virus [11])	Activity (Mus musculus [12])	MTD [13]	Activity (Mus musculus [14])	Activity (Murine hepatitis virus [15])	Activity (Mus musculus [16])	MSD (Murine hepatitis virus [17])
NC(=O)c1ncn([C@@H]2O[C@H](COP(=O)(O)OP(=O)(O)OP(=O)(O)O)[C@@H](O)[C@H]2O)n1	Active	Active	Active	inactive	Active	–	–	–	–	–	–	–	–	–	–	–	–	–	–	–
NC(=O)c1ncn([C@@H]2O[C@H](COP(=O)([O-])[O-])[C@@H](O)[C@H]2O)n1.[Li+].[Li+]	Active	Active	Active	inactive	Active	7.6 days	Non-toxic	Non-toxic	37.5 mg/kg/day	Active	5.3 days	6 days	13.3 days	Active	Non-toxic	150 mg/kg/day	Non-toxic	Active	Non-toxic	6.1 days
NC(=O)c1ncn([C@@H]2O[C@H](CO)[C@H]3OP(=O)(O)O[C@H]32)n1	Active	Active	Active	inactive	Active	–	–	–	–	–	–	–	–	–	–	–	–	–	–	–
NC(=O)c1ncn([C@@H]2O[C@@H]3COP(=O)(O)O[C@H]3[C@H]2O)n1	Active	Active	Active	inactive	Active	–	–	–	–	–	–	–	–	–	–	–	–	–	–	–
NC(=O)c1ncn([C@@H]2O[C@H](COP(=O)(O)OP(=O)(O)O)[C@@H](O)[C@H]2O)n1	Active	Active	Active	inactive	Active	–	–	–	–	–	–	–	–	–	–	–	–	–	–	–
NC(=O)c1ncn([C@@H]2O[C@H](CO)[C@@H](O)[C@H]2O)n1	Active	Active	Active	Active	Active	–	–	–	–	–	–	–	–	–	–	–	–	–	–	–
